Source: PubChem
This is a sample that favours compounds with a hit; in the whole collection about 9.4% have one here.
SKKanGAS inh = SKKanGAS growth inhibition | hit rate 1.3% among 300,000 | AID 1662 | S. pyogenes SKKanGAS, kanamycin growth, BacTiter-Glo, 6 h | inhibition, % at 7.5 µM;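 active means mean replicate score, as percent of positive control median, at least 50; inconclusive means mean below 50 but one replicate at or above 50; inactive means mean and every replicate below 50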;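 further: strain carries kanamycin resistance gene driven by streptokinase promoter and grows in 40 µg/ml kanamycin; loss of luminescence reflects streptokinase promoter inhibition or plain growth inhibition; 0% = median of DMSO wells and 100% = positive control at its reference dose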
Mdm2 MdmX PPI = inhibitors of human Mdm2/MdmX interaction. SaOS-2 split-luciferase Mdm2/MdmX complementation, luminescence. inhibition, % at 8 µM. hit rate 3% among 330,000;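 active means inhibition of at least 50% at 8 µM in the primary screen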
Target sequence (O15151 whole entry, looked up): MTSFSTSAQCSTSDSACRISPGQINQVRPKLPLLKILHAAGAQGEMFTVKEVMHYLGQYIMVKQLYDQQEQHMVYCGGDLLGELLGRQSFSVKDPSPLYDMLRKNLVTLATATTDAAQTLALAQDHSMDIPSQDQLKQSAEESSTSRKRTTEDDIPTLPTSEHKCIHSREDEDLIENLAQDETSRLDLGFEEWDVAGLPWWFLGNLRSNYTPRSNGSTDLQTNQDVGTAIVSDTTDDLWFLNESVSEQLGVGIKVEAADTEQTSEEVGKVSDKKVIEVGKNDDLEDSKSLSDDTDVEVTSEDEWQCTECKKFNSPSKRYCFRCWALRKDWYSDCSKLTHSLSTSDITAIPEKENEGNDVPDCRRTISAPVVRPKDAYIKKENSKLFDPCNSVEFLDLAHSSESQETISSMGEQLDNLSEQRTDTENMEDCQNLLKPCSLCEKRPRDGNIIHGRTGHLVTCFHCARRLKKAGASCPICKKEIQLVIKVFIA
Target sequence (Q00987 whole entry, looked up): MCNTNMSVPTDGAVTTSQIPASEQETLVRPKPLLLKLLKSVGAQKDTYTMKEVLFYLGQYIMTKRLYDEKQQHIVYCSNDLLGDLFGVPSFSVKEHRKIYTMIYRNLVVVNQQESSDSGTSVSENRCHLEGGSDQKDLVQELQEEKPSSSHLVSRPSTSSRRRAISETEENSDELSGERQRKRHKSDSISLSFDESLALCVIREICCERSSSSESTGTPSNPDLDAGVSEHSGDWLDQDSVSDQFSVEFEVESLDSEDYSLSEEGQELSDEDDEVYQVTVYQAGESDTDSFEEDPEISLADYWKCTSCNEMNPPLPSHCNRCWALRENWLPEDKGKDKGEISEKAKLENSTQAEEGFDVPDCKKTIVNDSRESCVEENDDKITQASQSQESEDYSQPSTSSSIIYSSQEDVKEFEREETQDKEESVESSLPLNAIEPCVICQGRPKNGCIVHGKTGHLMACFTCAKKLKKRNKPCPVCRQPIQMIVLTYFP
L major viab = Leishmania major promastigote growth inhibition | Leishmania major promastigotes, resazurin fluorescence viability | inhibition, % at 10 µM | hit rate 9% among 200,000 | AID 1063; in the data active means inhibition above about 50%;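 further: promastigotes grown with compound for 44 hours at 28 °C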
T cruzi repl = T. cruzi replication inhibition; T. cruzi beta-gal in NIH3T3, luminescence, 90 h; inhibition, % (test concentration not listed); hit rate 1.4% among 300,000;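 active means mean inhibition across valid replicates above about 55%, limit read from the data; inconclusive means mean below that limit but half or more replicates reach it; inactive means mean below it, under half of replicates reach it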;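 further: signal also drops with host cell toxicity which is not excluded here; 0% = plate median of DMSO wells and 100% = zero luminescence signal; higher percent means less beta-gal luminescence so fewer parasites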
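Material: NIH/3T3 host cells with β-galactosidase reporter T. cruzi; Input: 5,000 host fibroblasts per well; Medium: DMEM, 2% fetal bovine serum; Compound: 50 nL DMSO compound solution per well; Schedule: 3 h host attachment, then at least 90 h co-culture; Detection: luminescent β-galactosidase signal after 60 min lysis.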
Beta apoptosis = blocks beta cell apoptosis | INS-1E cytokine-induced death, ATP luminescence, 48 h; percent of positive-control rescue, neutral wells zero | protection from apoptosis, % (test concentration not listed) | hit rate 0.8% among 300,000 | AID 435005;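 active means Every replicate reaches about 75%, or at least half do and their mean reaches it too, limit read from the data; inconclusive means At least half of replicates reach the limit but their mean does not; inactive means Under half of replicates reach the limit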;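 further: 0% = cytokine-treated negative control wells and 100% = positive control rescue; higher means more ATP so stronger rescue from cytokine killing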
CSC inhib = cancer stem cell inhibition; cancer stem cell-like cells viability, luminescence; inhibition, % at 7.5 µM; hit rate 1.1% among 300,000; AID 2717; in the data active means inhibition above about 75%; inconclusive means no clear call, values can overlap the other calls; tested in HMLE shEcad cells
Numbers without * were called inactive; ? = inconclusive; nt = no result given.

SMILES | SKKanGAS inh | Mdm2 MdmX PPI | L major viab | T cruzi repl | Beta apoptosis | CSC inhib
COc1ccccc1NC(=S)NCc1ccc2c(c1)cc(C)n2C | 7 | 31 | 2 | 6 | -11 | -12
O=C(Nc1ccc(Cn2cccn2)cc1)c1ccc(COc2cccc(Br)c2)cc1 | 16 | -41 | 4 | 14 | -2 | 99*
COc1ccc(-c2nc(-c3ccc(Br)o3)no2)cc1 | 0 | -55 | -7 | -1 | -4 | -11
C=CCNc1nc(Nc2ccc([N+](=O)[O-])cc2)nc(N2CCCC2)n1 | 17 | 16 | 81* | 7 | -2 | -10
Cc1ccc(-c2csc(/C=C3\SC(C)C(=O)N3CC(=O)Nc3ccccc3F)n2)cc1 (stereo unspecified) | -4 | 47 | nt | 21 | -2 | 19
N#Cc1c(-c2ccccc2)cc(-c2ccc(O)cc2)nc1N | 3 | 38 | nt | -8 | nt | nt
Cc1ccsc1C(=O)N(c1nc2ccccc2s1)c1c(C)cccc1C | ? | 9 | 100* | ? | 5 | 17
CCOCCCNCc1cc(Br)ccc1OCc1ccccc1 | 0 | 32 | 83* | -4 | 2 | 6
CCOC(=O)c1c(C)[nH]c(C(=O)OCC(=O)N2CCN(S(=O)(=O)c3ccc(C)cc3C)CC2)c1C | nt | 29 | nt | nt | 4 | 5
CC1C(=O)OC(c2ccc(Br)cc2)C(C)(C)C1=O (stereo unspecified) | 0 | 13 | nt | -9 | -2 | -10
Cc1cc2c(NC(=O)CCCC(=O)O)cccc2nn1 | -5 | 22 | nt | -10 | -3 | -8
COc1ccc(CNc2oc(Cc3cccc4ccccc34)nc2C#N)cc1 | 54* | 44 | 19 | 33 | -5 | -15
CC(C)N(C(=S)Nc1ccc(S(=O)(=O)N2CCOCC2)cc1)c1ccccc1 | nt | 5 | nt | nt | -8 | -10
CCN(CC)CCCNC(=S)N(Cc1cccnc1)Cc1cc2cc(C)ccc2[nH]c1=O | -3 | 3 | nt | -12 | -7 | -12
CC(=O)c1cccc(NS(=O)(=O)c2ccc3c(c2)N(C(C)=O)CCO3)c1 | -5 | 10 | nt | 1 | 0 | 1
CCN(CC)CCOCCOc1cc(C)c(Cl)c(C)c1 | -3 | 0 | 99* | 64* | -3 | 89*
CC(=O)N1CCc2cc(S(=O)(=O)NCCN3CCC(C)CC3)ccc21 | -5 | 15 | 58* | -7 | -5 | -5
CCCC(=O)NC(=S)N1CCN(c2ccc([N+](=O)[O-])cc2)CC1 | 0 | -1 | 70* | -3 | -7 | 15
CC(=O)N(/N=C/c1ccc(C)cc1)c1nc(CCl)cs1 | -2 | -20 | nt | -4 | -2 | 6
O=C(COC(=O)CNC(=O)c1ccccc1F)Nc1ncc(Cl)cc1Cl | nt | -26 | nt | nt | -6 | nt
Cc1nn2c(NCCCn3ccnc3)cc(C(C)C)nc2c1-c1ccccc1 | 15 | 13 | nt | 53 | 8 | 23
CCOC(=O)C1CCCCN1S(=O)(=O)c1cc2c(cc1C)NC(=O)CO2 (stereo unspecified) | -15 | 0 | nt | 0 | nt | nt
Cc1ccc(S(=O)(=O)N(C)c2ccc(OCc3cccc(C)c3)cc2)cc1 | -8 | 34 | nt | 9 | -2 | 77*
Cc1nc(C)c(C(=O)O)s1 | 0 | 2 | nt | 3 | -4 | 24
CC(C)OC(=O)COc1cc(O)c2c(=O)cc(-c3ccccc3)oc2c1 | 7 | -12 | nt | 6 | -1 | -26
SMILES | SKKanGAS inh | Mdm2 MdmX PPI | L major viab | T cruzi repl | Beta apoptosis | CSC inhib
CNc1ccc(C(=O)OCC(=O)NCc2ccc3c(c2)OCO3)cc1[N+](=O)[O-] | nt | 46 | nt | nt | -6 | -8
Cn1c(CN2CCN(c3cccc(Cl)c3)CC2)nc2ccccc21 | 23 | -2 | 68* | 21 | -2 | 10
Cc1ccc(C)c(NC(=O)CSc2nc3nc(-c4cccs4)cc(C(F)(F)F)c3c(=O)[nH]2)c1 | 57* | 45 | nt | -9 | 11 | 96*
O=C(Nc1ccc2c(c1)OCO2)N1CCN(c2ncc(C(F)(F)F)cc2Cl)CC1 | 10 | 23 | 68* | 18 | 0 | 4
CC1=Nc2ccccc2/C1=C\c1sc(Nc2ccc(C)cc2)nc1O | 37 | 37 | 73* | 29 | 42 | 85*
CC1=C(C(=O)Nc2ccccc2)C(c2ccncc2)C(C#N)=C(SCC(=O)Nc2ccccc2)N1 (stereo unspecified) | 3 | 12 | 99* | 12 | 3 | 0
COC(=O)c1ccccc1NC(=O)CSc1nncn1-c1ccccn1 | 5 | 8 | nt | -1 | 2 | -5
CCOC(=O)C1=NN(c2ccccc2)C(=O)/C1=C\c1ccc(N(C)C)cc1 | -11 | 8 | 89* | -9 | -19 | -34
COc1ccc(CCNCC(O)COc2cccc(C(C)=O)c2)cc1OC (stereo unspecified) | 2 | -26 | nt | 56* | nt | nt
CCOc1ccccc1Nc1cc(C)nc2ccc(C)cc12 | 10 | 19 | nt | 39 | 23 | 10
O=C1c2cccc3c(N4CCCCC4)ccc(c23)C(=O)N1c1ccccc1O | 0 | -5 | 6 | 27 | 9 | 31
COP(=O)(OC)c1nc(-c2ccccc2)oc1N1CCOCC1 | 5 | 3 | 51* | 9 | -11 | 0
CCOC(=O)C(Cc1ccc(NC(=O)/C(=C/c2ccc(OC(C)=O)cc2)NC(C)=O)cc1)N1C(=O)c2ccccc2C1=O (stereo unspecified) | -4 | 18 | -6 | 2 | -2 | -6
CCOc1ccccc1NC(=O)c1cccc(NC(=O)CC(c2ccccc2)c2ccccc2)c1 | 2 | -1 | 22 | 46 | 8 | 27
CN1CCN(C(=S)c2ccc(Br)cc2)CC1 | 3 | 7 | 85* | 19 | 0 | 8
Cc1cccc(NC(=O)C2CCN(S(=O)(=O)c3cccc4nsnc34)CC2)n1 | 7 | 4 | 5 | 16 | -6 | -16
C=CCn1c(COc2ccc(Cl)cc2)nnc1SCc1ccc(C#N)cc1 | 5 | 10 | 58* | 39 | -2 | 21
CSc1nc(O)c(C(c2cccc([N+](=O)[O-])c2)c2c(O)nc(SC)[nH]c2=O)c(=O)[nH]1 | -7 | 9 | -6 | -16 | -9 | -8
Oc1ccccc1/C=N/Nc1ncc(Br)cn1 | -20 | nt | 26 | 10 | 87* | 8
Clc1ccc2nc(C3CCN(Cc4ccccc4)CC3)[nH]c2c1 | -6 | 1 | 88* | ? | 5 | 14
O=C(c1ccc(F)cc1)N1CCC(C(=O)N2CCN(S(=O)(=O)c3cccc([N+](=O)[O-])c3)CC2)CC1 | -2 | 7 | nt | 28 | nt | -13
CCSc1ncnc2sc(C)c(C)c12 | -24 | -1 | -2 | -17 | -10 | 2
Cc1cc(=O)[nH]c(N/N=C/c2cccc(Br)c2)n1 | -2 | -7 | nt | -6 | 0 | -12
CC1(C)CC(NCc2ccc3c(c2)OCO3)CCO1 (stereo unspecified) | -5 | -21 | 84* | -12 | -9 | nt
